Laboratory results reported in ChEMBL document CHEMBL1914423, “New imidazo[2,1-b]thiazole derivatives: synthesis, in vitro anticancer evaluation, and in silico studies” (Eur J Med Chem, 2011).

These molecules were tested on CCRF-CEM (assay: Anticancer activity against human CCRF-CEM cells assessed as cell growth at 10^-5 M after 48 hrs by SRB assay). Settings: read-out: Activity.
Format: functional
Method in brief: (§1)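 NCI-60 single-dose screen at one concentration. Cells grown in RPMI 1640 with 5% FBS and 2 mM L-glutamine, plated at 5000–40,000 cells/well, and pre-incubated 24 h at 37 °C in 5% CO2 before DMSO-dissolved drug was added. Cells fixed with TCA, SRB-stained, absorbance read at 515 nm. Percent growth calculated against time-zero and untreated control plates.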
In the case of `COc1cccc(-c2nc3sccn3c2-c2ccnc(NCCNC(=O)Nc3cccc(C(F)(F)F)c3)n2)c1`, the growth at 10 µM is reported as 27%.

These molecules were tested on RPMI-8226 (assay: Anticancer activity against human RPMI8226 cells assessed as cell growth at 10^-5 M after 48 hrs by SRB assay). Settings: RPMI-8226, 48 h, read-out: Activity.
Format: functional
`COc1cccc(-c2nc3sccn3c2-c2ccnc(NCCNC(=O)Nc3cccc(C(F)(F)F)c3)n2)c1` was tested, and the growth at 10 µM was 20.4%.

What follows are molecules tested on EKVX (assay: Anticancer activity against human EKVX cells assessed as cell growth at 10^-5 M after 48 hrs by SRB assay). Settings: read-out: Activity.
Format: functional
Method in brief: as §1
For `COc1cccc(-c2nc3sccn3c2-c2ccnc(NCCNC(=O)Nc3cccc(C(F)(F)F)c3)n2)c1`, the growth at 10 µM was 61.5%.

What follows are molecules tested on HOP-62 (assay: Anticancer activity against human HOP62 cells assessed as cell growth at 10^-5 M after 48 hrs by SRB assay). Settings: HOP-62, 48 h, read-out: Activity.
Format: functional
Method in brief: as §1
For `COc1cccc(-c2nc3sccn3c2-c2ccnc(NCCNC(=O)Nc3cccc(C(F)(F)F)c3)n2)c1`, the growth at 10 µM was 98.9%.

Each molecule was assayed on HOP-92 (assay: Anticancer activity against human HOP92 cells assessed as cell growth at 10^-5 M after 48 hrs by SRB assay). Settings: HOP-92, 48 h, read-out: Activity.
Format: functional
Method in brief: as §1
`COc1cccc(-c2nc3sccn3c2-c2ccnc(NCCNC(=O)Nc3cccc(C(F)(F)F)c3)n2)c1` showed a growth at 10 µM of 92.4%.

What follows are molecules tested on NCI-H226 (assay: Anticancer activity against human NCI-H226 cells assessed as cell growth at 10^-5 M after 48 hrs by SRB assay). Settings: NCI-H226, 48 h, read-out: Activity.
Format: functional
`COc1cccc(-c2nc3sccn3c2-c2ccnc(NCCNC(=O)Nc3cccc(C(F)(F)F)c3)n2)c1` gave a growth at 10 µM of 94.9%.

The molecules below were run on NCI-H23 (assay: Anticancer activity against human NCI-H23 cells assessed as cell growth at 10^-5 M after 48 hrs by SRB assay). Settings: NCI-H23, 48 h, read-out: Activity.
Format: functional
Molecule `COc1cccc(-c2nc3sccn3c2-c2ccnc(NCCNC(=O)Nc3cccc(C(F)(F)F)c3)n2)c1` has a growth at 10 µM of 83.8%.

Each molecule was assayed on NCI-H322M (assay: Anticancer activity against human NCI-H322M cells assessed as cell growth at 10^-5 M after 48 hrs by SRB assay). Settings: read-out: Activity.
Format: functional
With `COc1cccc(-c2nc3sccn3c2-c2ccnc(NCCNC(=O)Nc3cccc(C(F)(F)F)c3)n2)c1` the growth at 10 µM was 81.3%.

These molecules were tested on NCI-H522 (assay: Anticancer activity against human NCI-H522 cells assessed as cell growth at 10^-5 M after 48 hrs by SRB assay). Settings: NCI-H522, 48 h, read-out: Activity.
Format: functional
With `COc1cccc(-c2nc3sccn3c2-c2ccnc(NCCNC(=O)Nc3cccc(C(F)(F)F)c3)n2)c1` the growth at 10 µM was 47.7%.

Each molecule was assayed on HCT-116 (assay: Anticancer activity against human HCT116 cells assessed as cell growth at 10^-5 M after 48 hrs by SRB assay). Settings: HCT-116, 48 h, read-out: Activity.
Format: functional
Method in brief: as §1
Work on `COc1cccc(-c2nc3sccn3c2-c2ccnc(NCCNC(=O)Nc3cccc(C(F)(F)F)c3)n2)c1` yielded a growth at 10 µM of 44.6%.

Each molecule was assayed on HCT-15 (assay: Anticancer activity against human HCT15 cells assessed as cell growth at 10^-5 M after 48 hrs by SRB assay). Settings: HCT-15, 48 h, read-out: Activity.
Format: functional
Method in brief: as §1
Work on `COc1cccc(-c2nc3sccn3c2-c2ccnc(NCCNC(=O)Nc3cccc(C(F)(F)F)c3)n2)c1` yielded a growth at 10 µM of 45.9%.

The molecules below were run on HT-29 (assay: Anticancer activity against human HT-29 cells assessed as cell growth at 10^-5 M after 48 hrs by SRB assay). Settings: HT-29, 48 h, read-out: Activity.
Format: functional
Method in brief: as §1
`COc1cccc(-c2nc3sccn3c2-c2ccnc(NCCNC(=O)Nc3cccc(C(F)(F)F)c3)n2)c1` showed a growth at 10 µM of 44.1%.

What follows are molecules tested on KM12 (assay: Anticancer activity against human KM12 cells assessed as cell growth at 10^-5 M after 48 hrs by SRB assay). Settings: KM12, 48 h, read-out: Activity.
Format: functional
Method in brief: as §1
In the case of `COc1cccc(-c2nc3sccn3c2-c2ccnc(NCCNC(=O)Nc3cccc(C(F)(F)F)c3)n2)c1`, the growth at 10 µM is reported as 33.5%.

The molecules below were run on SF-268 (assay: Anticancer activity against human SF268 cells assessed as cell growth at 10^-5 M after 48 hrs by SRB assay). Settings: SF-268, 48 h, read-out: Activity.
Format: functional
Work on `COc1cccc(-c2nc3sccn3c2-c2ccnc(NCCNC(=O)Nc3cccc(C(F)(F)F)c3)n2)c1` yielded a growth at 10 µM of 62.3%.

Each molecule was assayed on SF-539 (assay: Anticancer activity against human SF539 cells assessed as cell growth at 10^-5 M after 48 hrs by SRB assay). Settings: SF-539, 48 h, read-out: Activity.
Format: functional
`COc1cccc(-c2nc3sccn3c2-c2ccnc(NCCNC(=O)Nc3cccc(C(F)(F)F)c3)n2)c1` gave a growth at 10 µM of 77.9%.

These molecules were tested on SNB-75 (assay: Anticancer activity against human SNB75 cells assessed as cell growth at 10^-5 M after 48 hrs by SRB assay). Settings: SNB-75, 48 h, read-out: Activity.
Format: functional
Method in brief: (§2)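 NCI-60 single-dose screen: cells in RPMI 1640 with 5% FBS and 2 mM L-glutamine, plated at 5000–40,000 cells/well by doubling time, and preincubated 24 h at 37 °C. Compound given at one concentration from DMSO stock. Cells TCA-fixed and SRB-stained, absorbance at 515 nm. Percent growth relative to time-zero and untreated controls; inhibition % = 100 − growth %.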
`COc1cccc(-c2nc3sccn3c2-c2ccnc(NCCNC(=O)Nc3cccc(C(F)(F)F)c3)n2)c1` showed a growth at 10 µM of 71.8%.

Each molecule was assayed on U-251 (assay: Anticancer activity against human U251 cells assessed as cell growth at 10^-5 M after 48 hrs by SRB assay). Settings: U-251, 48 h, read-out: Activity.
Format: functional
Method in brief: as §2
In the case of `COc1cccc(-c2nc3sccn3c2-c2ccnc(NCCNC(=O)Nc3cccc(C(F)(F)F)c3)n2)c1`, the growth at 10 µM is reported as 58.1%.

What follows are molecules tested on LOX IMVI (assay: Anticancer activity against human LOXIMVI cells assessed as cell growth at 10^-5 M after 48 hrs by SRB assay). Settings: read-out: Activity.
Format: functional
Method in brief: as §1
With `COc1cccc(-c2nc3sccn3c2-c2ccnc(NCCNC(=O)Nc3cccc(C(F)(F)F)c3)n2)c1` the growth at 10 µM was 44.3%.

What follows are molecules tested on Malme-3M (assay: Anticancer activity against human MALME-3M cells assessed as cell growth at 10^-5 M after 48 hrs by SRB assay). Settings: read-out: Activity.
Format: functional
Method in brief: as §1
With `COc1cccc(-c2nc3sccn3c2-c2ccnc(NCCNC(=O)Nc3cccc(C(F)(F)F)c3)n2)c1` the growth at 10 µM was 85.1%.

These molecules were tested on SK-MEL-2 (assay: Anticancer activity against human SK-MEL-2 cells assessed as cell growth at 10^-5 M after 48 hrs by SRB assay). Settings: SK-MEL-2, 48 h, read-out: Activity.
Format: functional
Molecule `COc1cccc(-c2nc3sccn3c2-c2ccnc(NCCNC(=O)Nc3cccc(C(F)(F)F)c3)n2)c1` has a growth at 10 µM of 61.9%.

Each molecule was assayed on OVCAR-3 (assay: Anticancer activity against human OVCAR3 cells assessed as cell growth at 10^-5 M after 48 hrs by SRB assay). Settings: OVCAR-3, 48 h, read-out: Activity.
Format: functional
With `COc1cccc(-c2nc3sccn3c2-c2ccnc(NCCNC(=O)Nc3cccc(C(F)(F)F)c3)n2)c1` the growth at 10 µM was 66.3%.

These molecules were tested on OVCAR-5 (assay: Anticancer activity against human OVCAR5 cells assessed as cell growth at 10^-5 M after 48 hrs by SRB assay). Settings: OVCAR-5, 48 h, read-out: Activity.
Format: functional
`COc1cccc(-c2nc3sccn3c2-c2ccnc(NCCNC(=O)Nc3cccc(C(F)(F)F)c3)n2)c1` was tested, and the growth at 10 µM was 103%.

The molecules below were run on OVCAR-8 (assay: Anticancer activity against human OVCAR8 cells assessed as cell growth at 10^-5 M after 48 hrs by SRB assay). Settings: OVCAR-8, 48 h, read-out: Activity.
Format: functional
`COc1cccc(-c2nc3sccn3c2-c2ccnc(NCCNC(=O)Nc3cccc(C(F)(F)F)c3)n2)c1` was tested, and the growth at 10 µM was 21.3%.

Each molecule was assayed on SK-OV-3 (assay: Anticancer activity against human SKOV3 cells assessed as cell growth at 10^-5 M after 48 hrs by SRB assay). Settings: SK-OV-3, 48 h, read-out: Activity.
Format: functional
`COc1cccc(-c2nc3sccn3c2-c2ccnc(NCCNC(=O)Nc3cccc(C(F)(F)F)c3)n2)c1` gave a growth at 10 µM of 78.6%.

The molecules below were run on 786-0 (assay: Anticancer activity against human 786-0 cells assessed as cell growth at 10^-5 M after 48 hrs by SRB assay). Settings: 786-0, 48 h, read-out: Activity.
Format: functional
Method in brief: as §1
With `COc1cccc(-c2nc3sccn3c2-c2ccnc(NCCNC(=O)Nc3cccc(C(F)(F)F)c3)n2)c1` the growth at 10 µM was 65.6%.

These molecules were tested on A498 (assay: Anticancer activity against human A498 cells assessed as cell growth at 10^-5 M after 48 hrs by SRB assay). Settings: A498, 48 h, read-out: Activity.
Format: functional
Method in brief: as §1
For `COc1cccc(-c2nc3sccn3c2-c2ccnc(NCCNC(=O)Nc3cccc(C(F)(F)F)c3)n2)c1`, the growth at 10 µM was 61.6%.

The molecules below were run on ACHN (assay: Anticancer activity against human ACHN cells assessed as cell growth at 10^-5 M after 48 hrs by SRB assay). Settings: read-out: Activity.
Format: functional
Method in brief: as §1
`COc1cccc(-c2nc3sccn3c2-c2ccnc(NCCNC(=O)Nc3cccc(C(F)(F)F)c3)n2)c1` gave a growth at 10 µM of 46.2%.

The molecules below were run on UO-31 (assay: Anticancer activity against human UO31 cells assessed as cell growth at 10^-5 M after 48 hrs by SRB assay). Settings: UO-31, 48 h, read-out: Activity.
Format: functional
Method in brief: as §2
`COc1cccc(-c2nc3sccn3c2-c2ccnc(NCCNC(=O)Nc3cccc(C(F)(F)F)c3)n2)c1` was tested, and the growth at 10 µM was 39.7%.

The molecules below were run on DU-145 (assay: Anticancer activity against human DU145 cells assessed as cell growth at 10^-5 M after 48 hrs by SRB assay). Settings: DU-145, 48 h, read-out: Activity.
Format: functional
Method in brief: as §1
In the case of `COc1cccc(-c2nc3sccn3c2-c2ccnc(NCCNC(=O)Nc3cccc(C(F)(F)F)c3)n2)c1`, the growth at 10 µM is reported as 79.8%.

What follows are molecules tested on MCF7 (assay: Anticancer activity against human MCF7 cells assessed as cell growth at 10^-5 M after 48 hrs by SRB assay). Settings: MCF7, 48 h, read-out: Activity.
Format: functional
Method in brief: as §1
Molecule `COc1cccc(-c2nc3sccn3c2-c2ccnc(NCCNC(=O)Nc3cccc(C(F)(F)F)c3)n2)c1` has a growth at 10 µM of 54.8%.

Each molecule was assayed on MDA-MB-231 (assay: Anticancer activity against human MDA-MB-231 cells assessed as cell growth at 10^-5 M after 48 hrs by SRB assay). Settings: MDA-MB-231, 48 h, read-out: Activity.
Format: functional
Method in brief: as §1
`COc1cccc(-c2nc3sccn3c2-c2ccnc(NCCNC(=O)Nc3cccc(C(F)(F)F)c3)n2)c1` showed a growth at 10 µM of 43.6%.

These molecules were tested on BT-549 (assay: Anticancer activity against human BT549 cells assessed as cell growth at 10^-5 M after 48 hrs by SRB assay). Settings: BT-549, 48 h, read-out: Activity.
Format: functional
Method in brief: as §1
With `COc1cccc(-c2nc3sccn3c2-c2ccnc(NCCNC(=O)Nc3cccc(C(F)(F)F)c3)n2)c1` the growth at 10 µM was 71.9%.

The molecules below were run on T47D (assay: Anticancer activity against human T47D cells assessed as cell growth at 10^-5 M after 48 hrs by SRB assay). Settings: read-out: Activity.
Format: functional
Method in brief: as §2
With `COc1cccc(-c2nc3sccn3c2-c2ccnc(NCCNC(=O)Nc3cccc(C(F)(F)F)c3)n2)c1` the growth at 10 µM was 42.9%.
